Source: ChEMBL document CHEMBL1136990, “Design of HIV-1 protease inhibitors with pyrrolidinones and oxazolidinones as novel P1'-ligands to enhance backbone-binding interactions with protease: synthesis, biological evaluation, and protein-ligand X-ray studies” (J Med Chem, 2009)

What was measured:
[1] = Inhibition of HIV protease by fluorescence energy transfer assay; parameters: species or system Human immunodeficiency virus
[2] = tested on: Human immunodeficiency virus 1; experiment: Antiviral activity against HIV1 LAI in human MT2 cells by MTT assay; type: functional, organism-based; conditions: Human immunodeficiency virus 1, LAI
[3] = tested on: Human immunodeficiency virus 1; experiment: Antiviral activity against wild type HIV1 isolate ERS104pre infected in PHA-stimulated PBMC assessed as inhibition of p24 […] protein; type: functional, organism-based; conditions: Human immunodeficiency virus 1, isolate ERS104pre
Summary of the method: (§1)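 Clinical HIV-1 isolates were tested in PHA-stimulated peripheral blood mononuclear cells as targets, with inhibition of p24 Gag protein production as the end point. Each value was determined in duplicate or triplicate and derived from three independent experiments.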

[4] = tested on: Human immunodeficiency virus 1; experiment: Antiviral activity against multidrug-resistant HIV1 isolate TM infected in PHA-stimulated PBMC assessed as inhibition of p24 […] protein; type: functional, organism-based; conditions: Human immunodeficiency virus 1, isolate TM; summary of the method: as §1
[5] = tested on: Human immunodeficiency virus 1; experiment: Antiviral activity against multidrug-resistant HIV1 isolate MM infected in PHA-stimulated PBMC assessed as inhibition of p24 […] protein; type: functional, organism-based; conditions: Human immunodeficiency virus 1, isolate MM; summary of the method: as §1
[6] = tested on: Human immunodeficiency virus 1; experiment: Antiviral activity against multidrug-resistant HIV1 isolate C infected in PHA-stimulated PBMC assessed as inhibition of p24 […] protein; type: functional, organism-based; conditions: Human immunodeficiency virus 1, isolate C; summary of the method: as §1
[7] = tested on: Human immunodeficiency virus 1; experiment: Antiviral activity against multidrug-resistant HIV1 isolate G infected in PHA-stimulated PBMC assessed as inhibition of p24 […] protein; type: functional, organism-based; conditions: Human immunodeficiency virus 1, isolate G; summary of the method: as §1
[8] = tested on: Human immunodeficiency virus 1; experiment: Ratio of EC50 for multidrug-resistant HIV1 isolate TM to EC50 for wild type HIV1 isolate ERS104pre; type: functional
Summary of the method: (§2)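 Fold change is the EC50 against each multidrug-resistant isolate divided by the EC50 against HIV-1ERS104pre. EC50s came from PHA-stimulated PBMC with a p24 Gag production end point, run in duplicate or triplicate across three independent experiments.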

[9] = tested on: Human immunodeficiency virus 1; experiment: Ratio of EC50 for multidrug-resistant HIV1 isolate MM to EC50 for wild type HIV1 isolate ERS104pre; type: functional; summary of the method: as §2
[10] = tested on: Human immunodeficiency virus 1; experiment: Ratio of EC50 for multidrug-resistant HIV1 isolate C to EC50 for wild type HIV1 isolate ERS104pre; type: functional; summary of the method: as §2
[11] = tested on: Human immunodeficiency virus 1; experiment: Ratio of EC50 for multidrug-resistant HIV1 isolate G to EC50 for wild type HIV1 isolate ERS104pre; type: functional; summary of the method: as §2
[12] = tested on: Human immunodeficiency virus 1; experiment: Antiviral activity against saquinavir-resistant HIV1 NL4-3; type: functional, organism-based; conditions: Human immunodeficiency virus 1, NL4-3
[13] = tested on: Human immunodeficiency virus 1; experiment: Antiviral activity against amprenavir-resistant HIV1 NL4-3; type: functional, organism-based; conditions: Human immunodeficiency virus 1, NL4-3
[14] = tested on: Human immunodeficiency virus 1; experiment: Antiviral activity against indinavir-resistant HIV1 NL4-3; type: functional, organism-based; conditions: Human immunodeficiency virus 1, NL4-3
[15] = tested on: Human immunodeficiency virus 1; experiment: Antiviral activity against nelfinavir-resistant HIV1 NL4-3; type: functional, organism-based; conditions: Human immunodeficiency virus 1, NL4-3
[16] = tested on: Human immunodeficiency virus 1; experiment: Antiviral activity against ritonavir-resistant HIV1 NL4-3; type: functional, organism-based; conditions: Human immunodeficiency virus 1, NL4-3
[17] = tested on: Human immunodeficiency virus 1; experiment: Antiviral activity against lopinavir-resistant HIV1 NL4-3; type: functional, organism-based; conditions: Human immunodeficiency virus 1, NL4-3
[18] = tested on: Human immunodeficiency virus 1; experiment: Antiviral activity against atazanavir-resistant HIV1 NL4-3; type: functional, organism-based; conditions: Human immunodeficiency virus 1, NL4-3

Compound `Nc1ccc(S(=O)(=O)N(C[C@@H]2CCC(=O)N2)C[C@@H](O)[C@H](Cc2ccccc2)NC(=O)O[C@H]2CO[C@H]3OCC[C@H]32)cc1` has a Ki [1] of 0.28 nM.
`Nc1ccc(S(=O)(=O)N(C[C@H]2CCC(=O)N2)C[C@@H](O)[C@H](Cc2ccccc2)NC(=O)O[C@H]2CO[C@H]3OCC[C@H]32)cc1` gave a Ki [1] of 0.85 nM and an IC50 [2] greater than 1000 nM.
For `CC(C)(C)NC(=O)[C@@H]1CN(Cc2cccnc2)CCN1C[C@@H](O)C[C@@H](Cc1ccccc1)C(=O)N[C@H]1c2ccccc2C[C@H]1O.O`, the EC50 [3] was 28 nM, the EC50 [4] was greater than 1000 nM and the EC50 [5] was greater than 1000 nM. For the same compound, the EC50 [6] was greater than 1000 nM, the EC50 [7] was 290 nM and the “Ratio EC50” value [8] was greater than 36. The “Ratio EC50” value [9] was greater than 36, the “Ratio EC50” value [10] was greater than 36 and the “Ratio EC50” value [11] was 10.
`COc1ccc(S(=O)(=O)N(C[C@@H]2CCC(=O)N2)C[C@@H](O)[C@H](Cc2ccccc2)NC(=O)O[C@@H]2C[C@@H]3CCO[C@@H]3C2)cc1` showed a Ki [1] of 0.31 nM and an IC50 [2] of 230 nM.
With `Nc1ccc(S(=O)(=O)N(C[C@H]2CCC(=O)N2)C[C@@H](O)[C@H](Cc2ccccc2)NC(=O)O[C@@H]2C[C@@H]3CCO[C@@H]3C2)cc1` the Ki [1] was 0.31 nM and the IC50 [2] was 600 nM.
Compound `COc1ccc(S(=O)(=O)N(C[C@@H]2CCC(=O)N2)C[C@@H](O)[C@H](Cc2ccccc2)NC(=O)O[C@H]2CO[C@H]3OCC[C@H]32)cc1` has a Ki [1] of 0.85 nM and an IC50 [2] of 480 nM.
Work on `COc1ccc(S(=O)(=O)N(C[C@H]2CCC(=O)N2)C[C@@H](O)[C@H](Cc2ccccc2)NC(=O)O[C@@H]2C[C@@H]3CCO[C@@H]3C2)cc1` yielded an IC50 [2] of 26 nM, an EC50 [3] of 28 nM and an EC50 [4] of 29 nM. It also gave an EC50 [5] of 42 nM, an EC50 [6] of 23 nM and an EC50 [7] of 27 nM. For the same compound, the “Ratio EC50” value [8] was 1, the “Ratio EC50” value [9] was 2 and the “Ratio EC50” value [10] was 1. The “Ratio EC50” value [11] was 1, the EC50 [12] was 36 nM and the EC50 [13] was 36 nM. The EC50 [14] was 36 nM, the EC50 [15] was 36 nM and the EC50 [16] was 36 nM. For the same compound, the EC50 [17] was 36 nM and the EC50 [18] was 36 nM.
Work on `COc1ccc(S(=O)(=O)N(C[C@H]2CCC(=O)N2)C[C@@H](O)[C@H](Cc2ccccc2)NC(=O)O[C@H]2CO[C@H]3OCC[C@H]32)cc1` yielded a Ki [1] of 0.12 nM and an IC50 [2] of 250 nM.
With `CC(C)CN(C[C@@H](O)[C@H](Cc1ccccc1)NC(=O)O[C@H]1CCOC1)S(=O)(=O)c1ccc(N)cc1` the EC50 [3] was 25 nM, the EC50 [4] was 250 nM and the EC50 [5] was 320 nM. For the same compound, the EC50 [6] was 350 nM, the EC50 [7] was 330 nM and the “Ratio EC50” value [8] was 10. The “Ratio EC50” value [9] was 13, the “Ratio EC50” value [10] was 14 and the “Ratio EC50” value [11] was 13.
With `COc1ccc(S(=O)(=O)N(C[C@H]2COC(=O)N2)C[C@@H](O)[C@H](Cc2ccccc2)NC(=O)O[C@H]2CO[C@H]3OCC[C@H]32)cc1` the Ki [1] was 0.035 nM and the IC50 [2] was 310 nM.
For `Nc1ccc(S(=O)(=O)N(C[C@@H]2CCC(=O)N2)C[C@@H](O)[C@H](Cc2ccccc2)NC(=O)O[C@@H]2C[C@@H]3CCO[C@@H]3C2)cc1`, the Ki [1] was 1.27 nM and the IC50 [2] was greater than 1000 nM.
Work on `COc1ccc(S(=O)(=O)N(C[C@@H]2COC(=O)N2)C[C@@H](O)[C@H](Cc2ccccc2)NC(=O)O[C@H]2CO[C@H]3OCC[C@H]32)cc1` yielded a Ki [1] of 0.28 nM and an IC50 [2] of 480 nM.
In the case of `Nc1ccc(S(=O)(=O)N(C[C@@H]2COC(=O)N2)C[C@@H](O)[C@H](Cc2ccccc2)NC(=O)O[C@H]2CO[C@H]3OCC[C@H]32)cc1`, the Ki [1] is reported as 0.31 nM.
For `Nc1ccc(S(=O)(=O)N(C[C@H]2COC(=O)N2)C[C@@H](O)[C@H](Cc2ccccc2)NC(=O)O[C@H]2CO[C@H]3OCC[C@H]32)cc1`, the Ki [1] was 0.24 nM and the IC50 [2] was greater than 1000 nM.
